pIC50, pKi: −log10 of the molar value. Calls of active or inactive are those of the source. No cut-off for these calls is given here.
Experiments:
[1] = target: T1, Sphingosine kinase 1 (Homo sapiens, UniProt Q9NYA1); experiment: Inhibition of EGFP-fused human SPHK1 expressed in CHO cells at 10 uM; format: cell-based
Summary of the method: (§1)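 Enzyme source: lysates (40 µg protein) of CHO cells transiently transfected (Lipofectamine 2000) with human SPHK1 (EGFP fusion) or SPHK2 plasmid. Compound at 10 µM in sphingosine kinase buffer with sphingosine-BSA complex (1 mM stock) and cold plus γ-[32P]ATP; 30 min at 37 °C. Lipids extracted with acidified chloroform/methanol, run on TLC, phosphorimaged; triplicate lanes per tube.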

[2] = target: T2, Sphingosine kinase 2 (Homo sapiens) (UniProt Q9NRA0); experiment: Inhibition of human cloned SPHK2 expressed in CHO cells at 10 uM; format: cell-based; summary of the method: as §1
T2 sequence (whole entry): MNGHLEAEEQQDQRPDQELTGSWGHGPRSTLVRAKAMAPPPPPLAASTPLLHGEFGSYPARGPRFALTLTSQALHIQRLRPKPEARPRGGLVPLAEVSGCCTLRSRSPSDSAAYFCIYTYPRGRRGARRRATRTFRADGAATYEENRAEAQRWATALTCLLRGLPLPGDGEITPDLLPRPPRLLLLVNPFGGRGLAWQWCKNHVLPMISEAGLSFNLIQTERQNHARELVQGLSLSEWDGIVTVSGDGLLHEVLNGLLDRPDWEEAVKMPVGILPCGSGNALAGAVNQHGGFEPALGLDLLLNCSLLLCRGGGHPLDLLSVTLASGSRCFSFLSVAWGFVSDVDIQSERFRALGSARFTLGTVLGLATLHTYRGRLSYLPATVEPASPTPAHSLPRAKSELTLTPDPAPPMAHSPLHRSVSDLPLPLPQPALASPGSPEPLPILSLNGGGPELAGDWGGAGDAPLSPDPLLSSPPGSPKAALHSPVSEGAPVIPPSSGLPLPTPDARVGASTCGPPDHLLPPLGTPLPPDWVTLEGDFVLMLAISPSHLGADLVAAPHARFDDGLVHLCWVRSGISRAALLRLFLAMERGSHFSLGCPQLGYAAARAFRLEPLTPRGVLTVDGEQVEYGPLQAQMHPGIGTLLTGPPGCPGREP

[3] = target: T2, Sphingosine kinase 2 (Homo sapiens); experiment: Effect on human cloned SPHK2 activity expressed in CHO cells at 10 uM relative to basal level; format: cell-based; summary of the method: as §1
[4] = target: T1, Sphingosine kinase 1; experiment: Effect on EGFP-fused human SPHK1 activity expressed in CHO cells at 10 uM relative to basal level; format: cell-based; summary of the method: as §1
[5] = target: T1, Sphingosine kinase 1; experiment: Inhibition of human SPHK1 expressed in human U937 cells assessed as inhibition of endogenous sphingosine-1-phosphate levels at 5 uM after 2 hrs by ELISA; format: cell-based; settings: U-937
Summary of the method: (§2)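 U937 cells transfected with huSPHK1 or huSPHK2 plasmid, then incubated with or without inhibitor at 5 µM for 2 h. Endogenous S1P was measured by competitive ELISA (sensitivity 30 nM).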

[6] = tested on: U-937; experiment: Inhibition of basal sphingosine-1-phosphate levels in human U937 cells at 5 uM after 2 hrs by ELISA; format: functional, cell-based
Summary of the method: (§3)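 Human monocytic U937 cells, stimulated or not with TNFα, were incubated with or without inhibitor at 5 µM for 2 h. Cellular S1P was quantified by competitive S1P ELISA (sensitivity 30 nM).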

[7] = target: T2, Sphingosine kinase 2 (Homo sapiens); experiment: Inhibition of human SPHK2 expressed in human U937 cells assessed as inhibition of endogenous sphingosine-1-phosphate levels at 5 uM after 2 hrs by ELISA; format: cell-based; settings: U-937; summary of the method: as §2
[8] = target: T1, Sphingosine kinase 1; experiment: Inhibition of EGFP-fused human SPHK1 expressed in CHO cells; format: cell-based
Summary of the method: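 SPHK1 from transfected CHO cell lysates (40 µg per tube), sphingosine-BSA and γ-[32P]ATP, 30 min at 37 °C. Compounds tested at 0, 10, 25, 50 and 100 µM. Radiolabelled S1P measured by TLC and phosphorimaging. IC50 obtained from triplicate experiments and reported as mean ± SD.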

[9] = target: T1, Sphingosine kinase 1; experiment: Inhibition of EGFP-fused human SPHK1 expressed in CHO cells using D-erythro-sphingosine as substrate by Michaelis-Menten plot
Summary of the method: (§4)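 Kinetics of huSPHK1 or huSPHK2 from transfected CHO lysates, with D-erythro-sphingosine as substrate, in the 32P-ATP TLC assay (30 min, 37 °C). Michaelis-Menten behaviour was used to derive Km for sphingosine and Ki for the inhibitors.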

[10] = tested on: U-937; experiment: Antiproliferative activity against human U937 cells at 10 uM after 24 to 72 hrs by MTT assay; format: functional
Summary of the method: (§5)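 U937 or HL60 cells in RPMI 1640 with 10% FBS and 1% L-glutamine; 50 000 cells/well at 1 × 10^6 cells/mL. Compound at 10 µM, DMSO 0.5% of volume as vehicle control. Incubated 24, 48, 72 h at 37 °C, 5% CO2. MTT (4 mg/mL in RPMI) added for 2 h in dark, crystals dissolved in DMSO/glycine buffer, A570 read.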

[11] = tested on: U-937; experiment: Inhibition of TNF-alpha-induced sphingosine-1-phosphate levels in human U937 cells at 5 uM after 2 hrs by ELISA; format: functional, cell-based; summary of the method: as §3
[12] = tested on: HL-60; experiment: Antiproliferative activity against human HL60 cells at 10 uM after 24 to 72 hrs by MTT assay; format: functional; summary of the method: as §5
[13] = target: Protein kinase C alpha type (Homo sapiens) (UniProt P17252); experiment: Inhibition of human PKCalpha at 100 uM by gel electrophoresis
Summary of the method: (§6)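 PepTag nonradioactive assay: purified human PKCα with C1 peptide, PKC activator and reaction buffer. Inhibitor at 10, 25, 50, 75 or 100 µM, preincubated 2 min, then 30 min at 30 °C with enzyme. Stopped at 95 °C for 10 min.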

[14] = target: Protein kinase C alpha type (Homo sapiens) (UniProt P17252); experiment: Inhibition of human PKCalpha at 50 uM by gel electrophoresis; summary of the method: as §6
[15] = target: T3, Sphingosine kinase 2 (Homo sapiens, UniProt Q9NRA0); experiment: Inhibition of human cloned SPHK2 expressed in CHO cells using D-erythro-sphingosine as substrate by Michaelis-Menten plot; summary of the method: as §4
T3 sequence (Q9NRA0 whole entry): T2 sequence (whole entry)

T1 sequence (Q9NYA1 whole entry, the tested form may be a part): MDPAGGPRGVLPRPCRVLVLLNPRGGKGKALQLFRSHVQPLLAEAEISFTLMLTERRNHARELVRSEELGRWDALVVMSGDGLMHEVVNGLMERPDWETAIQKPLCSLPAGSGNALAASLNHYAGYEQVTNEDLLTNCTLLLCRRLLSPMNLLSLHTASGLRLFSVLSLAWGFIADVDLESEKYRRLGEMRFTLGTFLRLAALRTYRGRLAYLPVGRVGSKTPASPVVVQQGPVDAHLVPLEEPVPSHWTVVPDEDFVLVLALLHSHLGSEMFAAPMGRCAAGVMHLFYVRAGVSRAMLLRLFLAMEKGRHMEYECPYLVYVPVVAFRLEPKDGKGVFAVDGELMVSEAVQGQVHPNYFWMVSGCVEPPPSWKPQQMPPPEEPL

Structure (SMILES)	inhibition [1]	inhibition [2]	Activity [3]	Activity [4]	Activity [5]	Activity [6]	Activity [7]	pIC50 [8]	pKi [9]	Activity [10]	Activity [11]	Activity [12]	Activity [13]	Activity [14]	pKi [15]
CCCCC#C[C@@H](O)[C@@H](N)CO	inactive	inactive	109%	132%	–	–	–	–	–	–	–	–	–	–	–
CCCCCCCCCCCCCC#CC(=O)[C@H](CO)NC(=O)OC(C)(C)C	56.9%	54.1%	45.9%	43.1%	Active	Active	Active	5.92	6.00	Active	inactive	–	–	–	–
CCCCC#CC(=O)[C@H](CO)NC(=O)OC(C)(C)C	inactive	inactive	117%	106%	–	–	–	–	–	–	–	–	–	–	–
CCCCCCCCCCCCCC#C[C@@H](O)[C@@H](N)CO	24.4%	inactive	152%	75.6%	–	–	–	–	–	–	–	–	–	–	–
CCCCCCC(=O)[C@@H]1COC(C)(C)N1C(=O)OC(C)(C)C	4.71%	inactive	126%	95.3%	–	–	–	–	–	–	–	–	–	–	–
CCCCCCCCCCCCCC#C[C@@H](O)[C@@H]1COC(C)(C)N1C(=O)OC(C)(C)C	inactive	inactive	123%	112%	–	–	–	–	–	–	–	–	–	–	–
CCCCCCCCC#C[C@@H](O)[C@@H](N)CO	13.7%	inactive	116%	86.3%	–	–	–	–	–	–	–	–	–	–	–
CCCCCCCCCCCCCC#CC(=O)[C@@H]1COC(C)(C)N1C(=O)OC(C)(C)C	54.7%	inactive	117%	45.3%	Active	–	–	5.48	5.52	10%	Active	10%	Active	–	–
CCCCCCCCC#CC(=O)[C@H](CO)NC(=O)OC(C)(C)C	4.2%	inactive	89.9%	95.8%	–	–	–	–	–	–	–	–	–	–	–
CCCCC#CC(=O)[C@@H]1COC(C)(C)N1C(=O)OC(C)(C)C	9.08%	inactive	115%	90.9%	–	–	–	–	–	–	–	–	–	–	–
CCCCCCCCCCCCC/C=C/[C@@H](O)[C@H](CO)N(C)C [DIMETHYLSPINGOSINE]	–	33%	67%	–	–	Active	Active	–	–	–	Active	–	–	Active	4.90
CCCCCCCCC#CC(=O)[C@@H]1COC(C)(C)N1C(=O)OC(C)(C)C	15.2%	37.2%	62.8%	84.8%	–	–	–	–	–	–	–	–	–	–	–
CCCCC#C[C@H](O)[C@H](CO)NC(=O)OC(C)(C)C	inactive	inactive	111%	117%	–	–	–	–	–	–	–	–	–	–	–

Source: ChEMBL document CHEMBL1136987, “Synthesis and evaluation of sphingosine analogues as inhibitors of sphingosine kinases” (J Med Chem, 2009)
